Results reported in ChEMBL document CHEMBL4152363, “Andrographolide derivative as STAT3 inhibitor that protects acute liver damage in mice” (Bioorg Med Chem, 2018).
The source made the active and inactive calls. No cut-off for these calls is given here.

What was measured:
[1] = target: T1, Signal transducer and activator of transcription 3 (Homo sapiens, UniProt P40763); test: Inhibition of IFNgamma-stimulated STAT3 activation in human HeLa cells incubated with IFNgamma for 16 hrs followed by compound addition measured after 24 hrs by luciferase reporter gene assay; type: cell-based
How it was run: (§1)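 AD-293 or HeLa cells in DMEM/10% FBS stimulated with 20 pg/mL IFN-γ; compound treatment 24 h; luciferase activity measured in cell extracts; EC50 derived.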

[2] = target: T1, Signal transducer and activator of transcription 3; test: Inhibition of IL-6 stimulated STAT3 activation in human AD293 cells incubated with IL-6 for 16 hrs followed by compound addition measured after 6 hrs by luciferase reporter gene assay; type: cell-based
How it was run: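 AD-293 cells stimulated with 2.5 μg/mL IL-6; compound treatment 6 h; luciferase activity read from cell extracts; EC50 derived.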

HeLa = test: Cytotoxicity against human HeLa cells; type: cell-based
How it was run: (§2)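 AD-293 or HeLa cells grown in high-glucose DMEM with 10% FBS and 1% penicillin-streptomycin; compound exposure 24 h; cytotoxicity reported as CC10.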

[3] = target: T1, Signal transducer and activator of transcription 3; test: Inhibition of […] activation in human HeLa cells incubated […] for 16 hrs followed by compound addition measured after 4 hrs by luciferase reporter gene assay; type: cell-based
How it was run: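 NF-κB pathway in AD-293 or HeLa cells stimulated with 50 ng/mL TNF-α; compound treatment 4 h; luciferase activity read from cell extracts; EC50 derived.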

[4] = target: T1, Signal transducer and activator of transcription 3; test: Inhibition of […] activation in human AD293 cells incubated […] for 16 hrs followed by compound addition measured after 4 hrs by luciferase reporter gene assay; type: cell-based
[5] = (§3) Cytotoxicity against human AD293 cells; type: cell-based; conditions: AD293 cells; how it was run: as §2
[6] = target: T1, Signal transducer and activator of transcription 3; test: Inhibition of IFNgamma-stimulated STAT3 activation in human AD293 cells incubated with IFNgamma for 16 hrs followed by compound addition measured after 24 hrs by luciferase reporter gene assay; type: cell-based; how it was run: as §1
[7] = target: T1, Signal transducer and activator of transcription 3; test: Inhibition of IFNgamma-stimulated STAT3 phosphorylation at Tyr705 residues in human AD293 cell lysates incubated with IFNgamma followed by compound addition at 10 uM by Western blot analysis
How it was run: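 AD-293 cells treated with 1 μg/mL IFN-γ alone or with compounds at 10 μM; phospho- and total STAT1 and STAT3 assessed by western blot; representative of at least three independent experiments.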

AD293 = test: as §3; type: cell-based; conditions: ad293; how it was run: as §2

T1 sequence (P40763 whole entry): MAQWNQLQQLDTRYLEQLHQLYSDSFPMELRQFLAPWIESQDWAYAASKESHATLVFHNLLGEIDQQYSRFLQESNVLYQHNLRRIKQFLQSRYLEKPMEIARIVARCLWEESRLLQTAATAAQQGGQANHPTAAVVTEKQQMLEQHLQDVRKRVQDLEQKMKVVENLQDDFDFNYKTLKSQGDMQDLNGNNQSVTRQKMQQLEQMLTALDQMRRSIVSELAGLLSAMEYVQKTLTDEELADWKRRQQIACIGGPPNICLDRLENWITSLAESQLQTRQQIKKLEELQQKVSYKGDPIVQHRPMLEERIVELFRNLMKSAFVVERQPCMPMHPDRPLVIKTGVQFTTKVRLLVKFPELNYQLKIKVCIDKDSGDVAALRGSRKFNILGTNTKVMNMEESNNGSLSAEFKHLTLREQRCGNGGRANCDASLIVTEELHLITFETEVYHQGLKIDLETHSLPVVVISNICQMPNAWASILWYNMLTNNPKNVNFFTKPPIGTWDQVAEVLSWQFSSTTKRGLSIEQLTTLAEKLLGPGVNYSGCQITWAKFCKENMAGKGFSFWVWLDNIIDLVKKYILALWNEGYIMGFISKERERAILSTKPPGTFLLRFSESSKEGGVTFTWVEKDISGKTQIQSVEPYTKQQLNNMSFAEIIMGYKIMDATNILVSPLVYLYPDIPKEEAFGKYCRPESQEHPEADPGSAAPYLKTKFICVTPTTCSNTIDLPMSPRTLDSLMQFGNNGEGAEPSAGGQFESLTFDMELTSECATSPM

EC50 [1]	EC50 [2]	EC50 [3]	EC50 [4]	EC50 [6]	inhibition [7]	Structure (SMILES)	CC10 (HeLa)	CC50 [5]	CC10 (AD293)
4.33 µM	2.21 µM	8.11 µM	6.92 µM	1.18 µM	–	C=C1CC[C@@H]2[C@](C)(CO[Si](C)(C)C(C)(C)C)[C@H](O)CC[C@@]2(C)[C@@H]1C/C=C1/C(=O)OC[C@H]1OC(C)=O	> 10 µM	7.33 µM	–
4.43 µM	0.99 µM	4.57 µM	7.52 µM	1.97 µM	–	C=C1CC[C@H]2[C@@](C)(CCC(=O)[C@@]2(C)CO[Si](C)(C)C(C)(C)C)[C@@H]1C/C=C1/C(=O)OC[C@H]1OC(C)=O	> 10 µM	7.35 µM	–
8.34 µM	> 10 µM	> 10 µM	> 10 µM	5.38 µM	Active	CC(=O)OC[C@]1(C)C(=O)CC[C@@]2(C)[C@H](C/C=C3/C(=O)OC[C@H]3O[Si](C)(C)C(C)(C)C)[C@]3(CC[C@@H]21)CO3	> 10 µM	–	> 10 µM
> 10 µM	3.04 µM	7.54 µM	8.51 µM	2.6 µM	–	CC(=O)O[C@@H]1COC(=O)/C1=C/C[C@@H]1[C@@]2(CC[C@@H]3[C@](C)(CO)[C@H](O)CC[C@]31C)CO2	> 10 µM	–	> 10 µM
> 10 µM	> 10 µM	> 10 µM	> 10 µM	> 10 µM	–	C=C1CC[C@@H]2[C@](C)(CO)[C@H](O)CC[C@@]2(C)[C@@H]1C/C=C1/C(=O)OC[C@H]1O [ANDROGRAPHOLIDE]	> 10 µM	–	> 10 µM
> 10 µM	> 10 µM	> 10 µM	> 10 µM	> 10 µM	–	C=C1CC[C@H]2[C@@](C)(CCC(=O)[C@@]2(C)CO)[C@@H]1C/C=C1/C(=O)OC[C@@H]1O[Si](C)(C)C(C)(C)C	> 10 µM	–	> 10 µM
> 10 µM	7.98 µM	> 10 µM	> 10 µM	5.81 µM	–	CC(=O)OC[C@]1(C)C(=O)CC[C@@]2(C)[C@H](C/C=C3/C(=O)OC[C@H]3O[Si](C)(C)C(C)(C)C)[C@@]3(CC[C@@H]21)CO3	> 10 µM	–	> 10 µM
> 10 µM	4.34 µM	> 10 µM	> 10 µM	4.72 µM	–	C=C1CC[C@H]2[C@@](C)(CCC(=O)[C@@]2(C)CO[Si](C)(C)C(C)(C)C)[C@@H]1C/C=C1/C(=O)OC[C@@H]1O	> 10 µM	–	> 10 µM
9.45 µM	3.11 µM	9.67 µM	9.49 µM	5.11 µM	–	CC(=O)O[C@@H]1COC(=O)/C1=C/C[C@@H]1[C@]2(CC[C@@H]3[C@](C)(CO)[C@H](O)CC[C@]31C)CO2	> 10 µM	10.9 µM	–
> 10 µM	2.65 µM	9.91 µM	> 10 µM	2.55 µM	–	CC(=O)OC[C@]1(C)C(=O)CC[C@@]2(C)[C@H](C/C=C3/C(=O)OC[C@@H]3O[Si](C)(C)C(C)(C)C)[C@]3(CC[C@@H]21)CO3	> 10 µM	–	> 10 µM
> 10 µM	> 10 µM	> 10 µM	> 10 µM	> 10 µM	–	C=C1CC[C@@H]2[C@](C)(COC(C)=O)[C@H](OC(C)=O)CC[C@@]2(C)[C@@H]1C/C=C1/C(=O)OC[C@@H]1O[Si](C)(C)C(C)(C)C	> 10 µM	–	> 10 µM
> 10 µM	> 10 µM	> 10 µM	> 10 µM	4.4 µM	–	CC(C)(C)[Si](C)(C)OC[C@]1(C)C(=O)CC[C@@]2(C)[C@H](C/C=C3/C(=O)OC[C@H]3O[Si](C)(C)C(C)(C)C)[C@]3(CC[C@@H]21)CO3	> 10 µM	–	> 10 µM
> 10 µM	> 10 µM	> 10 µM	> 10 µM	> 10 µM	–	C=C1CC[C@@H]2[C@](C)(CO)[C@H](O)CC[C@@]2(C)[C@@H]1C/C=C1/C(=O)OC[C@@H]1O[Si](C)(C)C(C)(C)C	> 10 µM	–	> 10 µM
8.95 µM	6.45 µM	8.81 µM	7.75 µM	3.45 µM	–	C=C1CC[C@H]2[C@@](C)(CCC(=O)[C@@]2(C)CO[Si](C)(C)C(C)(C)C)[C@@H]1C/C=C1/C(=O)OC[C@H]1O	> 10 µM	2.35 µM	–
> 10 µM	6.1 µM	> 10 µM	> 10 µM	7.93 µM	–	C=C1CC[C@H]2[C@@](C)(CCC(=O)[C@@]2(C)CO)[C@@H]1C/C=C1/C(=O)OC[C@H]1OC(C)=O	> 10 µM	–	> 10 µM
> 10 µM	2.56 µM	7.05 µM	> 10 µM	2.23 µM	–	CC(=O)OC[C@]1(C)C(=O)CC[C@@]2(C)[C@H](C/C=C3/C(=O)OC[C@@H]3O[Si](C)(C)C(C)(C)C)[C@@]3(CC[C@@H]21)CO3	> 10 µM	–	> 10 µM
> 10 µM	3.05 µM	> 10 µM	> 10 µM	3.45 µM	–	CC(C)(C)[Si](C)(C)O[C@@H]1COC(=O)/C1=C/C[C@@H]1[C@]2(CC[C@@H]3[C@](C)(CO)[C@H](O)CC[C@]31C)CO2	> 10 µM	–	> 10 µM
> 10 µM	> 10 µM	> 10 µM	> 10 µM	8.18 µM	–	C=C1CC[C@@H]2[C@](C)(COC(C)=O)[C@H](OC(C)=O)CC[C@@]2(C)[C@@H]1C/C=C1/C(=O)OC[C@H]1O[Si](C)(C)C(C)(C)C	> 10 µM	–	> 10 µM
> 10 µM	> 10 µM	> 10 µM	> 10 µM	> 10 µM	–	C[C@@]12CCC(=O)[C@@](C)(CO)[C@H]1CC[C@]1(CO1)[C@H]2C/C=C1/C(=O)OC[C@H]1O	> 10 µM	–	> 10 µM
> 10 µM	> 10 µM	> 10 µM	> 10 µM	> 10 µM	–	C=C1CC[C@H]2[C@@](C)(CCC(=O)[C@@]2(C)CO)[C@@H]1C/C=C1/C(=O)OC[C@H]1O[Si](C)(C)C(C)(C)C	> 10 µM	–	> 10 µM
9.43 µM	3.22 µM	9.96 µM	7.28 µM	8.15 µM	–	C=C1CC[C@@H]2[C@](C)(CO[Si](C)(C)C(C)(C)C)[C@H](O)CC[C@@]2(C)[C@@H]1C/C=C1/C(=O)OC[C@@H]1OC(C)=O	> 10 µM	6.83 µM	–
> 10 µM	> 10 µM	> 10 µM	> 10 µM	> 10 µM	–	CC(C)(C)[Si](C)(C)OC[C@]1(C)C(=O)CC[C@@]2(C)[C@H](C/C=C3/C(=O)OC[C@H]3O)[C@]3(CC[C@@H]21)CO3	> 10 µM	8.31 µM	–
9.33 µM	4.78 µM	> 10 µM	7.98 µM	4.75 µM	–	C=C1CC[C@H]2[C@@](C)(CCC(=O)[C@@]2(C)CO[Si](C)(C)C(C)(C)C)[C@@H]1C/C=C1/C(=O)OC[C@@H]1OC(C)=O	> 10 µM	8.23 µM	–
> 10 µM	> 10 µM	> 10 µM	> 10 µM	> 10 µM	–	C=C1CC[C@H]2[C@@](C)(CCC(=O)[C@@]2(C)COC(C)=O)[C@@H]1C/C=C1/C(=O)OC[C@H]1O[Si](C)(C)C(C)(C)C	> 10 µM	–	> 10 µM
> 10 µM	> 10 µM	> 10 µM	> 10 µM	> 10 µM	–	C=C1CC[C@H]2[C@@](C)(CCC(=O)[C@@]2(C)COC(C)=O)[C@@H]1C/C=C1/C(=O)OC[C@@H]1O[Si](C)(C)C(C)(C)C	> 10 µM	–	> 10 µM
> 10 µM	> 10 µM	> 10 µM	> 10 µM	> 10 µM	–	C=C1CC[C@H]2[C@@](C)(CCC(=O)[C@@]2(C)CO)[C@@H]1C/C=C1/C(=O)OC[C@@H]1OC(C)=O	> 10 µM	–	> 10 µM
